Measurements: paper PMC3304100 (Molecular Pharmaceutics, 2011)

How the values were obtained:
[1] = biological target: T1, hPepT1 (Homo sapiens, UniProt P46059); assay: Uptake in hPepT1 transfected vs non-transfected HeLa cells; type: cell-based; conditions: 1mM, pH 6.0, 45 min, 37°C, n=3
T1 sequence (P46059 1-708): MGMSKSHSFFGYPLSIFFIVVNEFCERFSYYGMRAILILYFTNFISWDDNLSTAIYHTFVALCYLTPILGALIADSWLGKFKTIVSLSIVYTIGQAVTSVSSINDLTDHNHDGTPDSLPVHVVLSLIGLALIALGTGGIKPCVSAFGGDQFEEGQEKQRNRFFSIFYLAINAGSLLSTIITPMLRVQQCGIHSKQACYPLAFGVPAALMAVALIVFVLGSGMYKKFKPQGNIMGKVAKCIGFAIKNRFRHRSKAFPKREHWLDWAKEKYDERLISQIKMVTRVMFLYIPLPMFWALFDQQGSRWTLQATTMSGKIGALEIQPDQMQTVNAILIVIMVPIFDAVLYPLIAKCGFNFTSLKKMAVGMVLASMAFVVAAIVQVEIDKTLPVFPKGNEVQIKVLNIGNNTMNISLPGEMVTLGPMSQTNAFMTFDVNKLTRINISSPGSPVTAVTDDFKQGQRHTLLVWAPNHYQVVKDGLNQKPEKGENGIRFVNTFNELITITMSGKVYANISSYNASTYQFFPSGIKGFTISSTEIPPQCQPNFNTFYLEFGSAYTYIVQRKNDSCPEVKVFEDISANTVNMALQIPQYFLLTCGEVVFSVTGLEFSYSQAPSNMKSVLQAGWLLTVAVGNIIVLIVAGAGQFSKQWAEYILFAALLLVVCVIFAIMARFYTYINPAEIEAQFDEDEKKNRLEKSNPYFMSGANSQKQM
Summary of the method: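 HeLa cells transduced with hPepT1-carrying adenovirus and used two days post-infection; non-transfected HeLa cells served as control. Cells were washed with pH 6.0 uptake buffer, then exposed to test compound (1mM) in uptake buffer at 37°C for 45 min and washed ice-cold. They were extracted in methanol:water (50:50) for 1 h at room temperature, and the supernatant was filtered and quantified by LC-MS. Sample protein was measured by DC assay against a BSA standard.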

[2] = test system: rat gut wall; assay: In situ single-pass intestinal perfusion in rats; type: in vivo; conditions: pH 5.5, n=4, metoprolol co-perfused as reference
Summary of the method: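 Fasted (12–18 h) male Wistar rats (250–280 g), ketamine-xylazine im. ~10 cm jejunal, mid-intestinal or ileal segment cannulated and perfused at 0.18 ml/min with pH 5.5 MES buffer, 290 mosm/l, containing phenol red and metoprolol. Drug concentration = highest oral dose/250 ml. After 1 h to steady state, outlet sampled every 10 min for 1 h; HPLC. Peff by plug-flow model, water-flux corrected, R 0.2 cm.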

[3] = cited from earlier work

## CC(C)[C@H](N)C(=O)OCCOCn1cnc2c(=O)[nH]c(N)nc21 [Valacyclovir]
[1]
  Uptake in HeLa/hPepT1 cells compared to non-transfected HeLa cells: ~ 5 fold

## CC(=O)N[C@H]1[C@H]([C@H](O)[C@H](O)CO)OC(C(=O)O)=C[C@@H]1N=C(N)N [Zanamivir]
[2]
  Effective permeability (Peff), in words: absolutely no permeability
[3]
  Absolute oral availability: approximately 2%
